# Sampled rows, rich in hits. Any-hit rate of the full collection: about 3.7%.
# KCNK3 block = human KCNK3 channel inhibition, primary screen; CHO-KCNK3 thallium flux, FluxOR fluorescence; active compounds read low; hit rate 0.84% among 340,000; B-score at 10 µM; O14649;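 active = B-score under library mean minus 4 SD, starting fluorescence ratio at most library mean plus 5 SD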;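 also: more negative B-score means stronger inhibition of thallium flux through KCNK3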
# KCNQ1 act = potentiators or activators of human KCNQ1 potassium channel | CHO-K1 KCNQ1, thallium flux FluxOR fluorescence; active compounds read high | B-score at 10 µM | AID 2648 | P51787 | hit rate 0.35% among 310,000;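 active = fluorescence ratio B-score, a plate-corrected score, at least three library SD, with initial intensity B-score within 5 SD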
#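 assay system = KCNQ1-transfected CHO-K1 cells | medium = assay buffer with matched DMSO | probe or stimulus = depolarizing K+/Tl+ stimulus, K2SO4 and Tl2SO4 each 12.5 mM in 5x stock | dosing = single dose | incubation = dye 90 min, compound 20 min, room temperature | detection = kinetic FluxOR fluorescence, 10 s baseline plus 110 s post-stimulus | evaluation = ratio B score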
# KCNQ1 block = blocks the human KCNQ1 potassium channel | B-score at 10 µM | CHO-K1 KCNQ1, FluxOR thallium flux fluorescence; active compounds read high | AID 2642 | hit rate 1.3% among 310,000 | P51787;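 active = compounds whose thallium flux B-score, printed positive for inhibition, exceeds three library SD while starting fluorescence stays within three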;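 also: channel opened by potassium depolarization with thallium stimulus after 20 min compound exposure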
# hERG protect = shields human hERG channel from block by proarrhythmic agents; Q12809; CHO-hERG, FluxOR thallium flux, dofetilide IC70 present; activation (rescue from dofetilide block), less the hit threshold, % at 10 µM; hit rate 0.51% among 310,000; AID 1511;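 active = activation above the mean of controls blocked by dofetilide plus 5 SD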;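 also: thallium influx through hERG after potassium depolarization seen as dye fluorescence rise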
# KCNK9 block = inhibitors of human KCNK9 two-pore domain potassium channel. B-score at 10 µM. HEK293 KCNK9, FluxOR thallium flux fluorescence; active compounds read low. Q9NPC2. hit rate 1.2% among 310,000. AID 488922;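 active = ratio B-score over 3 SD below the library mean, with starting fluorescence within 5 SD of its mean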;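 also: negative B-score means less thallium flux so channel inhibition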
# Kir21 inh = Kir2.1 (mouse) channel inhibition; P35561; HEK293-Kir2.1, FluxOR thallium flux fluorescence; active compounds read low; B-score at 10 µM; hit rate 0.85% among 310,000;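 active = fluorescence ratio B-score at or below minus 3 SD of library scores, with starting-brightness B-score within 2 SD, cut at about -4.2 in these data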;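 also: channel flux triggered by added potassium and thallium sulfate stimulus; B-score of peak minus minimum fluorescence over baseline after thallium stimulus; more negative B-score means stronger Kir2.1 block with less thallium influx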
# Target sequence (P35561 whole entry, looked up): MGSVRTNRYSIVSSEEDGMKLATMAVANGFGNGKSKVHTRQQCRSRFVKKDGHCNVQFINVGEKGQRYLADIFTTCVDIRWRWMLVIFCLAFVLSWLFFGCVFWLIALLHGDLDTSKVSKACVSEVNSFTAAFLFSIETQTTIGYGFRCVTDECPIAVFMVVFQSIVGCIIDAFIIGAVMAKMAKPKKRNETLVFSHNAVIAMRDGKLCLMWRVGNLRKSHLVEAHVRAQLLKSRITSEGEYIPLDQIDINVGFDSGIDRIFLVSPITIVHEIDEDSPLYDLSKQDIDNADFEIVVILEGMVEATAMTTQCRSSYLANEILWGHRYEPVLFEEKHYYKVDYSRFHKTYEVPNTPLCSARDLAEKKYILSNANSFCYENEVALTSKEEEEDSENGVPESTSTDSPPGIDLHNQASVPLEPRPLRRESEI
# * hit, by the source's call; i = inactive; x = no result given.
SMILES,KCNK3 block,KCNQ1 act,KCNQ1 block,hERG protect,KCNK9 block,Kir21 inh
Cc1ccc(S(=O)(=O)N2C(=O)/C(=C3\SC(=S)NC3=O)c3ccccc32)cc1,x,i,i,3,i,-2.7
COC(=O)/C=C1\OC(c2ccccc2)=CC1=O,x,i,8*,-34,i,-10*
O=C(CCC1CCCCC1)NCCN1C2=NC[C@H](Cc3ccccc3)N2C[C@H]1Cc1ccc(O)cc1,i,i,i,-12,i,-3.4
COC(=O)C1=C(C)N(Cc2ccc(C)cc2)C(=O)/C1=C\c1cc(OC)c(OC)c(OC)c1,i,i,i,-14,-6.6*,-0.7
O=C(C1CC1)N1N=C(c2ccncc2)CC1(O)C(F)(F)F (stereo unspecified),i,i,i,-3,i,-2.1
Fc1cc(Br)ccc1Nc1nc2ccccc2n2nnnc12,i,i,i,-11,i,0.86
CC1=C(C(=O)OC(C)C)C(c2ccc(Cl)cc2)n2c(s/c(=C\c3ccc(OCC(=O)O)cc3)c2=O)=N1 (stereo unspecified),i,i,7*,-1,i,-2
O=C1CC(c2ccco2)CC(O)=C1C=Nc1cc(Cl)ccc1Cl (stereo unspecified),i,i,i,-4,i,0.04
COc1ccccc1NC(=O)Nc1nc(CC(=O)NCc2ccccn2)cs1,i,i,i,-11,i,1
Cc1sc(NC(=O)c2ccco2)c(C(c2cccnc2)N2CCN(CCO)CC2)c1C (stereo unspecified),i,i,i,-4,i,1.3
Cc1cc(Cl)c2oc(C(=O)N3CCN(c4ccncc4)CC3)c(C)c2c1,i,i,i,-17,i,-5.1*
Cc1c(NC(=S)SCc2ccccc2)c(=O)n(-c2ccccc2)n1C,i,i,i,-6,i,0.51
CC(C)CS(=O)(=O)C1=NSC2=NC(=O)/C(=C\c3ccc(OC(=O)c4ccco4)cc3)C(=N)N21,i,i,i,-8,i,-4.4*
COc1cc2ccccc2cc1C(=O)N(CCN(C)C)c1nc2c(C)cccc2s1,i,i,i,-6,i,0.38
CN(C)CCCNC(=O)/C(=C\c1ccc(-c2ccc(Br)cc2)o1)NC(=O)c1ccccc1,i,i,i,-18,i,-1.9
NC(=O)CSc1nccn1Cc1ccccc1,i,i,i,-12,i,-1.1
Cn1c(CCC(=O)Nc2cc(S(C)(=O)=O)ccc2Cl)nc2cc(S(=O)(=O)N3CCOCC3)ccc21,i,i,i,-2,i,0.02
CC1=C(c2ccccc2)C=NNCC1=O,i,x,x,x,x,x
CN(C(=O)COC(=O)CSc1cc(Cl)ccc1Cl)c1c(N)n(Cc2ccccc2)c(=O)[nH]c1=O,i,i,i,-1,i,0.25
Cc1onc(-c2c(F)cccc2Cl)c1C(=O)Nc1nnc(-c2ccccc2)s1,i,i,i,-6,i,0
Cc1nnc(SCC(=O)Nc2cccc(S(=O)(=O)N(C)c3ccccc3)c2)s1,i,i,6*,-14,i,-2
Cc1cc(C(=O)Nc2sc3c(c2C#N)CCC(C)C3)no1 (stereo unspecified),i,i,i,-7,i,-0.29
CCn1c(=O)c2c3c(sc2n2c(=S)[nH]nc12)CCC3,i,i,i,-14,i,1.6
CCOC(=O)C(Cc1ccccc1)C(=O)Nc1ccc(NC(=O)C(Cc2ccccc2)C(=O)OCC)cc1 (stereo unspecified),i,i,i,-10,i,0.09
COc1ccc(C(=O)CSc2nnc3n2CCCN3C(=O)Nc2ccccc2)cc1,i,i,i,-10,i,-0.03
SMILES,KCNK3 block,KCNQ1 act,KCNQ1 block,hERG protect,KCNK9 block,Kir21 inh
Cc1noc(C)c1COC(=O)COc1cccc2c1OC(C)(C)C2,i,i,i,-8,i,-5.5*
O=C(NC(=S)Nc1ccccc1F)c1ccc(Br)o1,i,77*,i,32*,i,-0.25
CC(NC(=O)NC1CCCCC1)c1ccc2c(c1)OCO2 (stereo unspecified),i,i,i,11*,i,0.17
Clc1cccc(C2Nc3cccc4cccc(c34)N2)c1Cl,i,i,10*,-12,i,-0.52
Cc1cc(C)n(-c2nnc(C)n2/N=C/c2ccccc2OCc2ccccc2Cl)n1,i,i,i,-20,-7.1*,-0.59
CCOC(=O)C(=Cc1ccc2c(c1)OCO2)c1ccccc1,-9.8*,x,x,x,x,x
Cc1ccc(N=CC2=C(O)CC(c3ccc(Cl)cc3)CC2=O)cc1 (stereo unspecified),i,i,i,-6,i,1.8
N#C/C(=C\c1ccc([N+](=O)[O-])o1)c1nc2ccccc2[nH]1,x,i,6*,-12,i,-2
O=C(NNC(=O)c1ccccc1Br)c1ccc(SCC2CCCO2)c([N+](=O)[O-])c1 (stereo unspecified),i,i,i,-9,i,2
O=Cc1c(N2CCN(CCO)CC2)nc2ccccn2c1=O,i,i,13*,-16,i,-3.3
Cc1onc(-c2ccccc2Cl)c1C(=O)Nc1nnc(-c2ccc(Cl)cc2Cl)s1,i,i,8*,-9,i,2.7
CC(C)c1cccc(C(C)C)c1NC(=O)COC(=O)[C@H](C)NC(N)=O,i,i,i,11*,i,-1.5
COc1ccc(/C=N\NC(=O)c2ccc(-c3ccccc3)cc2)cc1COC(C)=O,i,i,i,-11,i,-0.87
CCOC(=O)[C@@H](C)N(C(=O)OC(C)(C)C)S(=O)(=O)N(Cc1ccccc1)[C@H](C(=O)OC)C(C)C,i,x,x,x,x,x
COc1ccc(Cl)cc1NC(=O)C(C)OC(=O)Cn1cc(C(F)(F)F)ccc1=O (stereo unspecified),i,x,x,x,x,x
COc1ccc(Nc2cc(C)c3c(O)cccc3n2)cc1,i,i,i,-14,i,-13*
OC(CNCCc1ccc(C(F)(F)F)cc1)COc1cccc2ccccc12 (stereo unspecified),i,i,i,5.3*,i,-8*
Cc1ccc(-n2c(C)cc(C(=S)N3CCOCC3)c2C)cc1C,i,i,i,-12,i,-1.1
O=C(CSc1nnc(CNC(=O)c2cccs2)o1)Nc1ccc(Br)cc1,i,i,i,-5,i,-0.13
CCOC(=O)c1c(NC(=O)CSc2nnnn2C)sc(C)c1-c1ccc(C)cc1,i,i,i,-14,-6.6*,2.3
O=C(c1nc2ccc(Cl)cn2c1CNCCc1cnccn1)N1CCCCCCC1,i,i,i,-13,i,-2.1
Cc1ccc(-n2cccc2/C=C2/C(=N)N3C(=NC2=O)SN=C3S(C)(=O)=O)cc1,i,i,10*,-22,i,1.6
CCC1(C)Cc2c(sc3nc(SC)[nH]c(=S)c23)CO1 (stereo unspecified),x,74*,i,49*,i,2.1
Cc1ccccc1C(=O)Nc1ccccc1NC(=O)c1ccccc1Br,i,i,i,-10,i,-1
COc1cccc(CN2CCN(c3ccc(F)cc3)C2=O)c1,i,i,i,-1,i,1.3

# High-throughput results as filed in PubChem.
